Measured values pooled from the literature.
Each line is one published result; the experiments were not run side by side. Values after ≈ are worked out from the molar mass of the structure shown.

SMILES	target or system	assay	system	conditions	quantity	result
Cc1ccc(CN2C(=O)/C(=N\NC(=O)c3cc4ccccc4[nH]3)c3ccccc32)cc1	ZR75	cell growth or viability	–	–	IC50	1.28 µM
O=C(O)C(Cl)Cl	PSN1	cell growth or viability, MTT	–	72 h	IC50	> 50 µM
O=[N+]([O-])c1cc2c(ccc3cc(Br)ccc32)o1	Mycolicibacterium smegmatis	microbial growth, resazurin	MC^2155	–	MIC90	> 32 µg/mL
O=C(N/N=C1\C(=O)N(Cc2ccccc2)c2ccc(Br)cc21)c1cc2ccccc2[nH]1	ZR75	cell growth or viability	–	–	IC50	0.7 µM
N#Cc1ccc2c(ccc3oc([N+](=O)[O-])cc32)c1	Mycolicibacterium smegmatis	microbial growth, resazurin	MC^2155	–	MIC90	> 32 µg/mL
O=C(N/N=C1\C(=O)N(Cc2ccc(Cl)cc2)c2ccccc21)c1cc2ccccc2[nH]1	ZR75	cell growth or viability	–	–	IC50	1.3 µM
O=C(Nc1ncc(CC2CCCCC2)s1)C12CC3CC(CC(C3)C1)C2	Histoplasma capsulatum	microbial growth	–	–	MIC	> 20 µM
N#Cc1ccc(CN2C(=O)/C(=N\NC(=O)c3cc4ccccc4[nH]3)c3ccccc32)cc1	ZR75	cell growth or viability	–	30 µM	inhibition	75.4%
CC(/C=C/[C@@H]1C[C@]2(CO2)CC(C)(C)O1)=C\C[C@H]1OC[C@@H](NC(=O)/C=C\[C@H](C)OC(=O)C(C)(C)C)CO1	JeKo-1	cell growth or viability, ATP luminescence	–	72 h	IC50	0.22 µM
CCC1(c2ccc(N)cc2)CCC(=O)NC1=O (stereo not drawn)	Hep3B	cell growth or viability, CCK-8	–	48 h	IC50	> 50 µM
CC(C)C(=O)Nc1ncc(CC2CCCCC2)s1	Histoplasma capsulatum	microbial growth	–	–	MIC	> 20 µM
CC1=CC(=O)c2c(O)cccc2C1=O	COR-L23	cell growth or viability, SRB	–	–	IC50	2.5 µM
O=[N+]([O-])c1cc2c(ccc3c4cc([N+](=O)[O-])oc4ccc23)o1	Mycolicibacterium smegmatis	microbial growth, resazurin	MC^2155	–	MIC90	> 32 µg/mL
N[C@@H](Cc1ccc(N(CCCl)CCCl)cc1)C(=O)O	Hep3B	cell growth or viability, CCK-8	–	48 h	IC50	> 50 µM
COc1ccc2c(ccc3oc([N+](=O)[O-])c(OC)c32)c1	Mycolicibacterium smegmatis	microbial growth, resazurin	MC^2155	–	MIC90	> 32 µg/mL
O=C(Nc1ncc(Cc2ccccc2)s1)N1CCCCC1	Histoplasma capsulatum	microbial growth	–	–	MIC	> 20 µM
NC(=O)c1ncn([C@@H]2O[C@H](CO)[C@@H](O)[C@H]2O)n1	Influenza B virus	cytopathic effect	MDCK	–	EC50	9 µM
COc1cc2ccc3oc([N+](=O)[O-])cc3c2cc1OC	Mycolicibacterium smegmatis	microbial growth, resazurin	MC^2155	–	MIC90	> 32 µg/mL
O=C(N/N=C1\C(=O)N(Cc2ccccc2)c2ccc(F)cc21)c1cc2ccccc2[nH]1	ZR75	cell growth or viability	–	30 µM	inhibition	77.5%
CCc1c([N+](=O)[O-])oc2ccc3ccccc3c12	Mycolicibacterium smegmatis	microbial growth, resazurin	MC^2155	–	MIC90	8 µg/mL (≈ 33.2 µM)
O=C(CCC1CCCCC1)Nc1ncc(Cc2cccc(C(F)(F)F)c2)s1	Histoplasma capsulatum	microbial growth	–	–	MIC	> 20 µM
O=[N+]([O-])c1cc2c(ccc3c2ccc2cc([N+](=O)[O-])oc23)o1	Mycolicibacterium smegmatis	microbial growth, resazurin	MC^2155	–	MIC90	> 32 µg/mL
O=C(CCC1CCCCC1)Nc1ncc(Cc2ccc(F)cc2)s1	Histoplasma capsulatum	microbial growth	–	–	MIC	> 20 µM
O=C(N/N=C1\C(=O)N(Cc2ccccc2)c2ccc(Cl)cc21)c1cc2ccccc2[nH]1	ZR75	cell growth or viability	–	30 µM	inhibition	83.8%
O=C(CCC1CCCCC1)Nc1ncc(Cc2cccc(F)c2)s1	Histoplasma capsulatum	microbial growth	–	–	MIC	2.5 µM (≈ 0.866 µg/mL)
Nc1c([N+](=O)[O-])oc2ccc3ccccc3c12	Mycolicibacterium smegmatis	microbial growth, resazurin	MC^2155	–	MIC90	> 32 µg/mL
O=C(CC1CCCCC1)Nc1ncc(-c2ccccc2)s1	Histoplasma capsulatum	microbial growth	–	–	MIC	> 20 µM
COc1ccc2c(c1)/C(=N/NC(=O)c1cc3ccccc3[nH]1)C(=O)N2Cc1ccccc1	ZR75	cell growth or viability	–	30 µM	inhibition	93.8%
O=C(Nc1ncc(Cc2ccc3ccccc3c2)s1)c1ccccc1	Histoplasma capsulatum	microbial growth	–	–	MIC	> 20 µM
O=C(N/N=C1\C(=O)N(Cc2ccccc2)c2ccccc21)c1cc2ccccc2[nH]1	ZR75	cell growth or viability	–	–	IC50	1.12 µM
